This note sets out measurements from ChEMBL document CHEMBL2311367, “Synthesis, biological evaluation, and molecular modeling of glycyrrhizin derivatives as potent high-mobility group box-1 inhibitors with anti-heart-failure activity in vivo” (J Med Chem, 2013).

For experiment [1], the system named is Mus musculus. Briefly: Cardioprotective activity against DOX-induced acute heart failure DCM in ip dosed C57BL/6J mouse model assessed as improvement in the maximum ascending rate of the LV pressure administered qd from day 10 post DOX-challenge measured after 50 days by echocardiography. Format: functional, organism-based.
In experiment [2] the test system is Mus musculus. In words: Cardioprotective activity against DOX-induced acute heart failure DCM in ip dosed C57BL/6J mouse model assessed as improvement in the maximum descending rate of the LV pressure administered qd from day 10 post DOX-challenge measured after 50 days by echocardiography. The class given is functional, organism-based.
Experiment [3] concerns Mus musculus. In words: Cardioprotective activity against DOX-induced acute heart failure DCM in ip dosed C57BL/6J mouse model assessed as increase in survival rate administered qd from day 10 post DOX-challenge measured after 50 days by echocardiography. Format: functional, organism-based.
The subject of experiment [4] is Mus musculus. Briefly: Cardioprotective activity against DOX-induced acute heart failure DCM in ip dosed C57BL/6J mouse model assessed as increase in ejection fraction administered qd from day 10 post DOX-challenge measured after 50 days by echocardiography. The class given is functional, organism-based.
Experiment [5] deals with T1, High mobility group protein B1 (Mus musculus) (UniProt P63158).
T1 sequence (whole entry): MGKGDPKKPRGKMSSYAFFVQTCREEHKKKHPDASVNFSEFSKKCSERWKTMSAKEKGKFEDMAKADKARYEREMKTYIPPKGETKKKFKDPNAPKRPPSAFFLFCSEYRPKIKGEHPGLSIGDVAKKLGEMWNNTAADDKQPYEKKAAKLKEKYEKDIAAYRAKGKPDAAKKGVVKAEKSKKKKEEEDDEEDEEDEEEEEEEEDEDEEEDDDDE
In words: Inhibition of HMGB1 in mouse RAW264.7 cells assessed as LPS-induced TNFalpha release treated for 2 hrs prior to LPS-challenge measured after 16 hrs by ELISA. The class given is cell-based. A digest of the protocol: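 RAW 264.7 murine macrophage-like cells grown in RPMI 1640 with 10% heat-inactivated FBS and 2 mM glutamine, 5% CO2. Compounds or HMGB1 neutralizing antibody added 2 h before LPS (0.01 ng/mL), then 16 h stimulation; TNF-α in supernatant measured by ELISA. Each compound run at least twice in triplicate; ED50 given with 95% confidence interval.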
A general note: An ELISA detects its analyte on a solid surface through an enzyme-linked reagent.

Experiment [6] has as its system Mus musculus. Briefly: Cardioprotective activity against DOX-induced acute heart failure DCM in ip dosed C57BL/6J mouse model assessed as increase in fractional shortening administered qd from day 10 post DOX-challenge measured after 50 days by echocardiography. The class given is functional, organism-based.
In experiment [7] the target is T2, High mobility group protein B1 (Homo sapiens, UniProt P09429).
T2 sequence (P09429 whole entry): T1 sequence (whole entry) with D189E, E202D
Briefly: Binding affinity to HMGB1 (unknown origin).

Experiment [8] has as its system Mus musculus. In words: Cardioprotective activity against DOX-induced chronic heart failure DCM ip dosed C57BL/6J mouse model assessed as improvement of LV diastolic anterior wall administered qd from day 70 post DOX challenge measured after 35 days. The class given is functional, organism-based.
Experiment [9] relates to Mus musculus. Briefly: Cardioprotective activity against DOX-induced chronic heart failure DCM ip dosed C57BL/6J mouse model assessed as improvement of diastolic interventricular septum administered qd from day 70 post DOX challenge measured after 35 days. The class given is functional, organism-based.
The test system of experiment [10] is Mus musculus. Briefly: Cardioprotective activity against DOX-induced chronic heart failure DCM ip dosed C57BL/6J mouse model assessed as increase in survival rate administered qd from day 70 post DOX challenge measured after 35 days. The class given is functional, organism-based. The method, boiled down:
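Chronic DOX model: ip DOX at 3.5 mg/kg weekly for 8 weeks, then once-daily treatment with the indicated agent beginning two weeks after the last DOX dose. Survival followed by Kaplan-Meier curves and compared with a log rank test, n = 20/group.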

Experiment [11] deals with Mus musculus. In words: Cardioprotective activity against DOX-induced chronic heart failure DCM ip dosed C57BL/6J mouse model assessed as improvement of fractional shortening administered qd from day 70 post DOX challenge measured after 35 days. The class given is functional, organism-based.
The test system of experiment [12] is Mus musculus. In words: Cardioprotective activity against DOX-induced chronic heart failure DCM ip dosed C57BL/6J mouse model assessed as improvement of ejection fraction administered qd from day 70 post DOX challenge measured after 35 days. The class given is functional, organism-based.
The subject of experiment [13] is Mus musculus. Briefly: Cardioprotective activity against DOX-induced chronic heart failure DCM ip dosed C57BL/6J mouse model assessed as improvement of systolic interventricular septum administered qd from day 70 post DOX challenge measured after 35 days. Format: functional, organism-based.

Molecules are shown by their SMILES. Changes are numbered by the printed parent chain. Active and inactive are the calls of the source. The calls are words filed in the database; no cut-off is given here.

For the compound `C[C@H](NC[C@@]1(C)CC[C@]2(C)CC[C@]3(C)C(=CC(=O)[C@@H]4[C@@]5(C)CC[C@H](O[C@H]6O[C@H](C(=O)O)[C@@H](O)[C@H](O)[C@H]6O[C@@H]6O[C@H](C(=O)O)[C@@H](O)[C@H](O)[C@H]6O)C(C)(C)[C@@H]5CC[C@]43C)[C@@H]2C1)C(=O)O`, the result with Mus musculus [1] and in the experiment on Mus musculus [2] was Active. Besides, the result in the experiment with Mus musculus [3] and in the experiment on Mus musculus [4] was inactive. Further, the ED50 in experiment [5] stood at 337 µM.

Regarding `CC1(C)[C@@H](O[C@H]2O[C@H](C(=O)O)[C@@H](O)[C@H](O)[C@H]2O[C@@H]2O[C@H](C(=O)O)[C@@H](O)[C@H](O)[C@H]2O)CC[C@]2(C)[C@H]3C(=O)C=C4[C@@H]5C[C@@](C)(CNC6CCCCC6)CC[C@]5(C)CC[C@@]4(C)[C@]3(C)CC[C@@H]12`, in experiment [5], the ED50 came out at 193 µM.

On to `CCCNC[C@@]1(C)CC[C@]2(C)CC[C@]3(C)C(=CC(=O)[C@@H]4[C@@]5(C)CC[C@H](O[C@H]6O[C@H](C(=O)O)[C@@H](O)[C@H](O)[C@H]6O[C@@H]6O[C@H](C(=O)O)[C@@H](O)[C@H](O)[C@H]6O)C(C)(C)[C@@H]5CC[C@]43C)[C@@H]2C1`, for which, in experiment [5], the ED50 amounted to 226 µM.

On to `CC1(C)[C@@H](O[C@H]2O[C@H](C(=O)O)[C@@H](O)[C@H](O)[C@H]2O[C@@H]2O[C@H](C(=O)O)[C@@H](O)[C@H](O)[C@H]2O)CC[C@]2(C)[C@H]3C(=O)C=C4[C@@H]5C[C@@](C)(CN[C@@H](Cc6c[nH]c7ccccc67)C(=O)O)CC[C@]5(C)CC[C@@]4(C)[C@]3(C)CC[C@@H]12`, for which the result in the experiment with Mus musculus [1], with Mus musculus [2], in the experiment with Mus musculus [3], with Mus musculus [6] and in the experiment on Mus musculus [4] was Active. In [5], the ED50 stood at 144 µM.

For `CC1(C)[C@@H](O[C@H]2O[C@H](C(=O)O)[C@@H](O)[C@H](O)[C@H]2O[C@@H]2O[C@H](C(=O)O)[C@@H](O)[C@H](O)[C@H]2O)CC[C@]2(C)[C@H]3C(=O)C=C4[C@@H]5C[C@@](C)(C(=O)O)CC[C@]5(C)CC[C@@]4(C)[C@]3(C)CC[C@@H]12` [GLYCYRRHIZIN], the ED50 in [5] was 70 µM. Further, the Kd (in general, the equilibrium constant for the complex coming apart) in experiment [7] came to 150 µM.

On to `CC1(C)[C@@H](O[C@H]2O[C@H](C(=O)O)[C@@H](O)[C@H](O)[C@H]2O[C@@H]2O[C@H](C(=O)O)[C@@H](O)[C@H](O)[C@H]2O)CC[C@]2(C)[C@H]3C(=O)C=C4[C@@H]5C[C@@](C)(CNCC(=O)O)CC[C@]5(C)CC[C@@]4(C)[C@]3(C)CC[C@@H]12`, for which the outcome with Mus musculus [1], with Mus musculus [2], in the experiment on Mus musculus [3], with Mus musculus [6] and in the experiment with Mus musculus [4] was inactive. For the same compound, the inhibition entry in experiment [5] is “inactive”.

As to `CC1(C)[C@@H](O[C@H]2O[C@H](C(=O)O)[C@@H](O)[C@H](O)[C@H]2O[C@@H]2O[C@H](C(=O)O)[C@@H](O)[C@H](O)[C@H]2O)CC[C@]2(C)[C@H]3C(=O)C=C4[C@@H]5C[C@@](C)(CN[C@@H](CO)C(=O)O)CC[C@]5(C)CC[C@@]4(C)[C@]3(C)CC[C@@H]12`, the result with Mus musculus [1], in the experiment on Mus musculus [2], with Mus musculus [3], with Mus musculus [6] and in the experiment on Mus musculus [4] was Active. The ED50 in experiment [5] was 161 µM.

On to `CC1(C)[C@@H](O[C@H]2O[C@H](C(=O)O)[C@@H](O)[C@H](O)[C@H]2O[C@@H]2O[C@H](C(=O)O)[C@@H](O)[C@H](O)[C@H]2O)CC[C@]2(C)[C@H]3C(=O)C=C4[C@@H]5C[C@@](C)(CN[C@@H](Cc6ccccc6)C(=O)O)CC[C@]5(C)CC[C@@]4(C)[C@]3(C)CC[C@@H]12`, for which the inhibition entry in experiment [5] is “inactive”.

On to `CC1(C)[C@@H](O[C@H]2O[C@H](C(=O)O)[C@@H](O)[C@H](O)[C@H]2O[C@@H]2O[C@H](C(=O)O)[C@@H](O)[C@H](O)[C@H]2O)CC[C@]2(C)[C@H]3C(=O)C=C4[C@@H]5C[C@@](C)(CN[C@@H](CCC(=O)O)C(=O)O)CC[C@]5(C)CC[C@@]4(C)[C@]3(C)CC[C@@H]12`, for which the result with Mus musculus [8], with Mus musculus [1], with Mus musculus [9], in the experiment with Mus musculus [10], with Mus musculus [2] and in the experiment with Mus musculus [11] was Active. The outcome in the experiment on Mus musculus [3], in the experiment on Mus musculus [6], with Mus musculus [4], in the experiment with Mus musculus [12] and in the experiment with Mus musculus [13] was Active. The ED50 in experiment [5] came to 141 µM.

As to `CC1(C)[C@@H](O[C@H]2O[C@H](C(=O)O)[C@@H](O)[C@H](O)[C@H]2O[C@@H]2O[C@H](C(=O)O)[C@@H](O)[C@H](O)[C@H]2O)CC[C@]2(C)[C@H]3C(=O)C=C4[C@@H]5C[C@@](C)(CN[C@@H](Cc6ccc(O)cc6)C(=O)O)CC[C@]5(C)CC[C@@]4(C)[C@]3(C)CC[C@@H]12`, the inhibition entry in experiment [5] was “inactive”.

As for `CC1(C)[C@@H](O[C@H]2O[C@H](C(=O)O)[C@@H](O)[C@H](O)[C@H]2O[C@@H]2O[C@H](C(=O)O)[C@@H](O)[C@H](O)[C@H]2O)CC[C@]2(C)[C@H]3C(=O)C=C4[C@@H]5C[C@@](C)(CN[C@@H](CC(=O)O)C(=O)O)CC[C@]5(C)CC[C@@]4(C)[C@]3(C)CC[C@@H]12`, the result in the experiment with Mus musculus [8], with Mus musculus [9], with Mus musculus [10], in the experiment with Mus musculus [11], in the experiment with Mus musculus [12] and with Mus musculus [13] was inactive. In addition, the outcome with Mus musculus [1], in the experiment with Mus musculus [2], with Mus musculus [3], with Mus musculus [6] and in the experiment on Mus musculus [4] was Active. Also, the ED50 in [5] is 144 µM.
